Results collected from several papers.
Target: Calcium/calmodulin-dependent protein kinase type II subunit delta (CAMK2D, Homo sapiens, UniProt Q13557)

CCS(=O)(=O)c1cc2cc(C[C@@](O)(CC(C)(C)c3ccc(F)cc3C(N)=O)C(F)(F)F)[nH]c2cn1 — remaining binding (cell-free assay; competition with immobilised ligand; 1 µM): 81%
N[C@@H]1CCN(c2nccc(-c3cnn4ncccc34)n2)C1 — remaining binding (binding; 1 µM): 100%
COc1ccc2cc(OCC3(C(=O)O)CN(C(=O)c4ccc(F)cc4)C3)ccc2c1 — remaining binding (cell-free assay; competition with immobilised ligand; 1 µM): 100%
Nc1ncc2c(n1)-c1c([nH]c3ccc(C#CC4CC4)cc13)CCCC2 — remaining binding (binding; competition with immobilised ligand; 1 µM): 95%
C[C@H]1CCN(c2nccc(-c3cnn4ncccc34)n2)C1 — remaining binding (binding; 1 µM): 94%
O=C(NCCCN1CCOCC1)c1ccc(Nc2ncc(Cl)c(-c3ccc(Cl)s3)n2)cc1 — remaining binding (binding; competition with immobilised ligand; 1 µM): 83%
O=C(NCC1CCOCC1)c1n[nH]cc1NC(=O)c1c(F)cccc1F — remaining binding (binding; competition with immobilised ligand; 1 µM): 89%
c1cncc(-c2cccc(Nc3nccc(NC4CCCCC4)n3)c2)c1 — remaining binding (binding; competition with immobilised ligand; 10 µM): 92%
Cn1nc(C(F)(F)F)cc1-c1cnc(N2CCc3cc(S(=O)(=O)Nc4c(F)cc(Cl)cc4F)cc(N4CCCC4=O)c32)nc1 — remaining binding (cell-free assay; competition with immobilised ligand; 1 µM): 99%
CN(c1nccc(-c2cnn3ncccc23)n1)C1CC1 — remaining binding (binding; 1 µM): 100%
CCc1ccccc1C(=O)Nc1n[nH]c2c(C)c(F)c(C3C(C#N)=C(C)N(C)C(C)=C3C#N)cc12 — remaining binding (cell-free assay; competition with immobilised ligand; 1 µM): 78%
F[C@@H]1CCN(c2nccc(-c3cnn4ncccc34)n2)C1 — remaining binding (binding; 1 µM): 100%
O=C(NCCCN1CCOCC1)c1ccc(Nc2nccc(-c3cc4ccccc4s3)n2)cc1 — remaining binding (binding; competition with immobilised ligand; 1 µM): 86%
CN(C)c1nccc(-c2cnc3ncccn23)n1 — remaining binding (binding; 1 µM): 100%
O=C(c1ccc(Nc2ncc(Cl)c(-c3ccc(Cl)s3)n2)cc1)N1CCC(N2CCCC2)CC1 — remaining binding (binding; competition with immobilised ligand; 1 µM): 75%
CN(c1ccnc(CNc2nc(Nc3ccc4c(c3)CC(=O)N4)ncc2C(F)(F)F)n1)S(C)(=O)=O — remaining binding (cell-free assay; competition with immobilised ligand; 1 µM): 100%
CC1CCCN1c1nccc(-c2cnn3ncccc23)n1 (stereo not shown) — remaining binding (binding; 1 µM): 100%
CS(=O)(=O)c1cc(C2(NC(=O)c3cncc4c3cnn4-c3ccc(F)cc3)CC2)ccn1 — remaining binding (cell-free assay; competition with immobilised ligand; 1 µM): 76%
COc1cnc(Nc2cccc(S(N)(=O)=O)c2)nc1N1CCN(c2ccccc2)CC1 — remaining binding (binding; competition with immobilised ligand; 1 µM): 92%
CNC(=O)Nc1ccc2c(c1)CC[C@@]21OC(=O)N(CC(=O)N(Cc2ccc(F)cc2)[C@@H](C)C(F)(F)F)C1=O — remaining binding (cell-free assay; competition with immobilised ligand; 1 µM): 91%
COc1ccnn2ncc(-c3ccnc(N(C)C)n3)c12 — remaining binding (binding; 1 µM): 81%
CNC(=O)[C@@H]1CC[C@@H](n2c(-c3ccc4cnccc4c3)nc3ccc(C(=O)NCc4cccc(C(N)=O)c4)cc32)C1 — remaining binding (binding; competition with immobilised ligand; 1 µM): 87%
